# Experimental data gathered from unrelated publications.
# Compare with care: the assays were run in different laboratories.
# Target: Aurora kinase C (AURKC, Homo sapiens, UniProt Q9UQB9)
# Residues used in one study (Q9UQB9 1-309): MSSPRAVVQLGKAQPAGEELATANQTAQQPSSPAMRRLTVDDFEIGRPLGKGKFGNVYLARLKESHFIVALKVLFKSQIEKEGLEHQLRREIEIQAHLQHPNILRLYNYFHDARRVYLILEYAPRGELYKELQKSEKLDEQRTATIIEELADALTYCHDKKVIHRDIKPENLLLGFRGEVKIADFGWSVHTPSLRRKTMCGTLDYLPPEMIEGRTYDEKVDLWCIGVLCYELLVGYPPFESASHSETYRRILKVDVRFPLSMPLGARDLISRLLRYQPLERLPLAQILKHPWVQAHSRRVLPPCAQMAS
SMILES,assay,setting,remaining binding [%]
C[C@H]1CCN(c2nccc(-c3cnn4ncccc34)n2)C1,binding,1 µM,95
CS(=O)(=O)c1cc(C2(NC(=O)c3cncc4c3cnn4-c3ccc(F)cc3)CC2)ccn1,"cell-free assay, competition with immobilised ligand",1 µM,100
N[C@@H]1CCN(c2nccc(-c3cnn4ncccc34)n2)C1,binding,1 µM,100
Cn1nc(C(F)(F)F)cc1-c1cnc(N2CCc3cc(S(=O)(=O)Nc4c(F)cc(Cl)cc4F)cc(N4CCCC4=O)c32)nc1,"cell-free assay, competition with immobilised ligand",1 µM,100
O=C(NCC1CCOCC1)c1n[nH]cc1NC(=O)c1c(F)cccc1F,"binding, competition with immobilised ligand",1 µM,79
c1cncc(-c2cccc(Nc3nccc(NC4CCCCC4)n3)c2)c1,"binding, competition with immobilised ligand",10 µM,5.5
O=C(NC[C@@H]1[C@H]2CN(C(=O)OCc3cc(C(F)(F)F)cc(C(F)(F)F)c3)C[C@@H]12)c1ccc2[nH]nnc2c1,"cell-free assay, competition with immobilised ligand",1 µM,91
C[C@@H](c1ccc(-n2cnc3c(N)ncnc32)cc1)N1CCc2nn(C)c(Cc3ccccc3)c2C1=O,"binding, competition with immobilised ligand",0.1 µM,79
O=C(NCCCN1CCOCC1)c1ccc(Nc2ncc(Cl)c(-c3ccc(Cl)s3)n2)cc1,"binding, competition with immobilised ligand",1 µM,5.5
O=C(N1CCS(=O)(=O)CC1)N1C[C@H](c2ccc(OC(F)(F)F)cc2)C[C@H](c2nc(C3CC3)no2)C1,"cell-free assay, competition with immobilised ligand",1 µM,99
COc1ccnn2ncc(-c3ccnc(N(C)C)n3)c12,binding,1 µM,100
O=C(O)[C@@H]1[C@@H](Cn2nnc3ccccc3c2=O)CC[C@H]1C(=O)c1ccc(OCCC2CCOCC2)cc1,"cell-free assay, competition with immobilised ligand",1 µM,100
O=C(NCCCN1CCOCC1)c1ccc(Nc2nccc(-c3cc4ccccc4s3)n2)cc1,"binding, competition with immobilised ligand",1 µM,32
COc1ccc2c(O[C@@H]3C[C@H]4C(=O)N[C@]5(C(=O)O)CC5/C=C\CCCCC[C@H](NC(=O)OC5CCCC5)C(=O)N4C3)cc(-c3csc(NC(=O)C(C)C)n3)nc2c1C (stereo partly shown),"cell-free assay, competition with immobilised ligand",1 µM,96
CN(c1nccc(-c2cnn3ncccc23)n1)C1CC1,binding,1 µM,100
CNC(=O)[C@@H]1CC[C@@H](n2c(-c3ccc4cnccc4c3)nc3ccc(C(=O)NCc4cccc(C(N)=O)c4)cc32)C1,"binding, competition with immobilised ligand",1 µM,100
CN(C)c1ncc(F)c(-c2cnn3ncccc23)n1,binding,1 µM,100
Nc1ncc2c(n1)-c1c([nH]c3ccc(C#CC4CC4)cc13)CCCC2,"binding, competition with immobilised ligand",1 µM,86
c1cnn2ncc(-c3ccnc(N4CCC45COC5)n3)c2c1,binding,1 µM,96
CO[C@H]1CC[C@H](CNc2ccc(S(=O)(=O)NC(=O)c3ccc(N4CCN(CC5=C(c6ccc(Cl)cc6)CC(C)(C)CC5)CC4)cc3Oc3cnc4[nH]ccc4c3)cc2[N+](=O)[O-])CC1,"cell-free assay, competition with immobilised ligand",1 µM,87
O=C(c1ccc(Nc2ncc(Cl)c(-c3cc4ccccc4s3)n2)cc1)N1CCC(N2CCCC2)CC1,"binding, competition with immobilised ligand",1 µM,1.8
F[C@@H]1CCN(c2nccc(-c3cnn4ncccc34)n2)C1,binding,1 µM,100
